Source: article PMC7993319 (Clinical and Translational Science, 2020)
Read-outs that look alike come from different tables or passages of the source.

What was measured:
[1] = cited from earlier work
ALK = conditions: lactam metabolite, two diastereoisomers; cited from earlier work
[2] = Safety monitoring in the trial; assay type: in vivo, human (patient with ALK‐positive NSCLC)
How it was run: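 Safety was monitored by physical examination and laboratory tests on days 1 and 15, with safety visits on days 8 and 29. Triplicate 12-lead recordings were taken predose on day 1 (before the oral CYP3A inhibitor, 150 mg q.d. from day 2) and on days 8 and 15 of co-treatment with the ALK inhibitor. QT was corrected by Fridericia.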

[3] = assay type: in vivo, human (patients with ALK‐positive NSCLC); conditions: for Crizotinib Cmin,ss: enrolled patient; for AUC(0-t): human, oral, Crizotinib AUC0–12, enrolled patient
How it was run: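 Patients on standard oral ALK inhibitor (250 mg b.i.d., ≥14 days) with trough <310 ng/mL got oral CYP3A inhibitor 150 mg q.d. from day 2 for 14 days. Plasma sampled predose and 0.5–12 h (11 points) on days 1 and 15, plus trough on day 8. LC-MS/MS with ether extraction, isotope-labelled internal standard, 1–5,000 ng/mL. AUC0–12 by noncompartmental analysis.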

NSCLC = conditions: cited from earlier work
[4] = co‐administration of CYP3A‐inducing rifampin; cited from earlier work

In the case of `CCc1cc2c(cc1N1CCC(NCCO)CC1)C(C)(C)c1[nH]c3cc(C#N)ccc3c1C2=O` [M4], the “Activity of metabolite relative to alectinib” value [1] is listed as “equipotently active”.
In the case of `C[C@@H](Oc1cc(-c2cnn(C3CCNC(=O)C3)c2)cnc1N)c1c(Cl)ccc(F)c1Cl` (some centres unmarked) [PF‐06260182], the “ALK‐inhibiting activity” value (ALK) is listed as 4–8%.
In the case of `CCc1cc2c(cc1N1CCC(N3CCOCC3)CC1)C(C)(C)c1[nH]c3cc(C#N)ccc3c1C2=O` [alectinib], the “Increase of combined AUC of alectinib and the M4 metabolite” value ([1]; administration of the CYP3A inhibitor posaconazole) is listed as 36% and the “CYP3A contribution to clearance” value ([1]; alectinib) is listed as 40–50%.
`CC(C)c1nc(CN(C)C(=O)N[C@@H](CCN2CCOCC2)C(=O)N[C@H](CC[C@H](Cc2ccccc2)NC(=O)OCc2cncs2)Cc2ccccc2)cs1` [cobicistat] gave a QTcF ([2]; day 8 of cobicistat treatment, with crizotinib) of 410 ms, a Heart rate ([2]; day 15, crizotinib plus cobicistat) of 54 bpm and a QTcF ([2]; day 15 of cobicistat treatment, with crizotinib) of 413 ms. For the same compound, the “Safety signals / adverse events” value ([2]; single patient, crizotinib 250 mg b.i.d. plus cobicistat 150 mg q.d. for 14 days) was “No safety signals occurred” and the Laboratory changes ([2]; single patient, crizotinib plus cobicistat) was “no significant laboratory changes except a grade I increase in transaminases”.
With `C[C@@H](Oc1cc(-c2cnn(C3CCNCC3)c2)cnc1N)c1c(Cl)ccc(F)c1Cl` [crizotinib] the “Mean crizotinib Cmin,ss at screening” value ([3]; 7 screened patients, oral crizotinib 250 mg b.i.d., steady state, plasma) was 279 ± 77 ng/mL, the “AUC0–12 ratio” value ([3]; crizotinib with cobicistat (14 days) vs baseline) was 1.78 and the “Crizotinib Cmin,ss” value ([3]; day 1, before cobicistat, crizotinib 250 mg b.i.d.) was 158 ng/mL. For the same compound, the “Crizotinib Cmin,ss” value ([3]; day 8, with oral cobicistat 150 mg q.d.) was 308 ng/mL, the AUC(0-t) ([3]; plasma, after 14 days of cobicistat treatment) was 3920 ng·h/mL and the AUC(0-t) ([3]; plasma, baseline (before cobicistat), steady state) was 2210 ng·h/mL. The “Underexposed patients (Cmin,ss < 310 ng/mL)” value ([3]; unselected NSCLC population screened (5 of 7 patients)) was 71%, the “Increase of crizotinib AUC0–12” value ([3]; with cobicistat for 14 days vs before cobicistat) was 78% and the QTcF ([2]; before cobicistat treatment, on crizotinib, triplicate ECG) was 394 ms. For the same compound, the Heart rate ([2]; day 1, before cobicistat, on crizotinib) was 56 bpm, the “Hazard ratio (progression-free survival model)” value (NSCLC; lowest quartile vs. the combined upper three quartiles, 90% confidence interval: 1.62–6.36) was 3.2 and the ORR (NSCLC; quartile with the highest Cmin,ss) was 60–75%. The ORR (NSCLC; quartile with the lowest Cmin,ss (< 310 ng/mL)) was 24–47% and the “Decrease of crizotinib AUC” value [4] was 72%.
